Activity and zone of inhibition data for seven compounds are collected here from ChEMBL document CHEMBL1157319, “Altenuene derivatives from an unidentified freshwater fungus in the family Tubeufiaceae” (2006).

The source made the active and inactive calls. No cut-off for these calls is given here.

One test concerns Bacillus subtilis. The test is described as follows: Antibacterial activity against Bacillus subtilis ATCC 6051 at 100 ug/disk by disk diffusion method. Particulars: for zone of inhibition at 100 µg/disc: read-out: IZ. Format: functional. The gist of the method:
(§1)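 Paper disks each loaded with 100 µg of test material; gentamicin sulfate at 25 µg/disk served as the positive standard. Read-out was the diameter of the inhibition zone in mm. The same panel also included Escherichia coli ATCC 25922.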

The next test relates to Aspergillus flavus. The test can be described thus: Antifungal activity against Aspergillus flavus NRRL 6541 at 200 ug/disk by disk diffusion method. Format: functional, organism-based.
Another test concerns Fusarium verticillioides. The test can be described thus: Antifungal activity against Fusarium verticillioides NRRL 25457 at 200 ug/disk by disk diffusion method. Type of test: functional, organism-based. Background: A growth-free zone around the sample is the usual read-out of agar diffusion tests.
For another test, the system named is Staphylococcus aureus. The test is described as follows: Antibacterial activity against Staphylococcus aureus ATCC 29213 at 100 ug/disk by disk diffusion method. Type of test: functional. The following applies: for zone of inhibition at 100 µg/disc: read-out: IZ. In outline:
as §1

A further test relates to Candida albicans. The test can be described thus: Antifungal activity against Candida albicans ATCC 14053 at 200 ug/disk by disk diffusion method. Type of test: functional, organism-based.

In the case of `COc1cc(O)c2c(c1)C1=C[C@@H](O)[C@@H](O)C[C@]1(C)OC2=O`, the outcome in the test with Bacillus subtilis was inactive.
Turning to `COc1cc(O)c2c(c1)[C@H]1C[C@H](O)[C@@H](O)C[C@]1(C)OC2=O`, the result in the test on Aspergillus flavus, in the test on Fusarium verticillioides, in the test with Staphylococcus aureus, with Bacillus subtilis and in the test on Candida albicans was inactive.
Consider `COc1cc(O)c2c(c1)C1=C[C@H](O)[C@@H](O)C[C@]1(C)OC2=O` [ALTENUENE], for which the results for the zone of inhibition at 100 µg/disc with Staphylococcus aureus and in the test on Bacillus subtilis were 18 mm and 20 mm, respectively.
Regarding `COc1cc(O)c2c(c1)C1=CC(=O)[C@H](O)C[C@]1(C)OC2=O` [DEHYDROALTENUENE A], the outcome in the test with Aspergillus flavus, with Fusarium verticillioides and with Candida albicans was inactive. Further, the zone of inhibition at 100 µg/disc in the test on Bacillus subtilis turned out to be 13 mm.
For the compound `COc1cc(O)c2c(c1)C1=CC(=O)[C@@H](O)C[C@]1(C)OC2=O` [DEHYDROALTENUENE B], the outcome in the test on Aspergillus flavus, in the test with Fusarium verticillioides and with Candida albicans was inactive. For the same compound, the zone of inhibition at 100 µg/disc with Staphylococcus aureus is 14 mm; in the test on Bacillus subtilis it was 20 mm.
As to `COc1cc(O)c2c(c1)[C@H]1C[C@@H](O)[C@@H](O)C[C@]1(C)OC2=O` [DIHYDROALTENUENE A], the result in the test with Aspergillus flavus, in the test on Fusarium verticillioides and with Candida albicans was inactive. Moreover, the zone of inhibition at 100 µg/disc came out at 14 mm in the test on Staphylococcus aureus and 50 mm with Bacillus subtilis.
In the case of `COc1cc(O)c2c(c1)C1=C[C@@H](O)[C@H](O)C[C@]1(C)OC2=O` [ISOALTENUENE], the zone of inhibition at 100 µg/disc in the test on Bacillus subtilis was 30 mm.
